What all share (format): functional, cell-based
Assay [1] can be described thus: Cytotoxicity against human KB/VCR cells after 48 hrs by MTT assay. In outline: (§1)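 MTT assay; cells grown in RPMI-1640 or DMEM with 10% FBS, 37 °C, 5% CO2. Adherent cells allowed to attach 12 h before dosing; suspension cells seeded just before dosing at 1 × 10^5 cells/mL. Exposure at 0.1, 1, 10, 100 and 500 μM in triplicate for 48 h. 5-fluorouracil and doxorubicin as positive controls. IC50 by Reed and Muench method.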
A general note: Tetrazolium dyes change colour on reduction, which living cells bring about.

The subject of assay [2] is SMMC-7721. Kind of assay: Cytotoxicity against human SMMC7721 cells after 48 hrs by MTT assay. The note with it: SMMC-7721, 48 h. The method in brief:
as §1

In assay [3] the test system is KB. The experiment in a line: Cytotoxicity against human KB cells after 48 hrs by MTT assay. In outline: as §1
The subject of assay [4] is K562. The experiment in a line: Cytotoxicity against human K562 cells after 48 hrs by MTT assay. The note with it: K562, 48 h. In outline:
as §1

Assay [5] can be described thus: Cytotoxicity against multidrug-resistant human MCF7/ADR cells after 48 hrs by MTT assay. The note with it: NCI/ADR-RES. In outline: as §1
Assay [6] concerns MCF7. Kind of assay: Cytotoxicity against human MCF7 cells after 48 hrs by MTT assay. The note with it: MCF7, 48 h. The method in brief:
as §1

In assay [7] the test system is RAW264.7. Kind of assay: Antiinflammatory activity in mouse RAW264.7 cells assessed as inhibition of LPS-induced nitric oxide production pretreated for 2 hrs before LPS challenge measured after 18 hrs by Griess method. The method in brief:
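RAW 264.7 mouse macrophages in RPMI 1640 with 10% heat-inactivated FBS, penicillin/streptomycin, 37 °C, 5% CO2. Seeded 1 × 10^5 per well, 24 h, then pretreated 2 h with compounds at 40, 20, 10, 5, 2.5 μM (DMSO ≤0.1% final). LPS 2 μg/mL for 18 h. Supernatant nitrite read with Griess reagent at 540 nm against NaNO2 standard curve; n = 4; IC50.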
Background: Nitrite, measured by Griess reagent, commonly stands in for NO production.

Where only a bound is given, the exact number is not on record here.

Broadly, the IC50 is the concentration that inhibits the measured activity by half.

`C[C@@H]([C@@H](O)[C@H](O)[C@H](O)C(C)(C)O)[C@@H]1CC[C@]2(C)C3=CC[C@H]4C(C)(C)C(=O)CC[C@]4(C)[C@H]3CC[C@@]12C`: the half-inhibitory concentration (IC50) in assay [1] is 32.1 µM; in assay [2], 19.4 µM; in assay [3], 10.2 µM; in assay [4] it was 11.2 µM; in assay [5], 22.6 µM; in assay [6], 17.1 µM.
As to `C=C1[C@@H]([C@@]2(C)C=CC(=O)C(C)(C)[C@@H]2CC(=O)OC)[C@H](OC(C)=O)[C@H](OC(C)=O)[C@@]2(C)[C@H](C3=CCOC3=O)C[C@H]3O[C@]132`, the IC50 in assay [1] is over 50 µM; in assay [7], 20.9 µM; in assay [2], over 50 µM; in assay [3] it was over 50 µM; in assay [4] it was over 50 µM; in assay [5], over 50 µM. In assay [6], this molecule came in with an IC50 of over 50 µM.
In the case of `C=C1[C@@H]([C@@]2(C)C=CC(=O)C(C)(C)[C@@H]2CC(=O)OC)[C@@H](OC(C)=O)[C@H](OC(C)=O)[C@@]2(C)[C@H](C3=CC(O)OC3=O)C[C@H]3O[C@]132` (stereo partly specified), in assay [7], the IC50 came to 41.4 µM.
On the same count and under the same terms, the same measure for `C=C1[C@@H]([C@@]2(C)C=CC(=O)C(C)(C)[C@@H]2CC(=O)OC)[C@@H](OC(C)=O)[C@H](OC(C)=O)[C@@]2(C)[C@H](C3=CC(=O)OC3O)C[C@H]3O[C@]132` (stereo partly specified): 38.9 µM; for `C[C@@H]1C[C@H]2[C@@H]3CCC4=CC(=O)C=C[C@]4(C)[C@@]3(F)[C@@H](O)C[C@]2(C)[C@@]1(O)C(=O)CO` [DEXAMETHASONE]: 0.98 µM.
Turning to `COc1cccc2c1C(=O)c1c(O)c3c(c(O)c1C2=O)C[C@@](O)(C(=O)CO)C[C@@H]3O[C@H]1C[C@H](N)[C@H](O)[C@H](C)O1` [DOXORUBICIN], the concentration for half-maximal inhibition (IC50) in assay [1] is 0.45 µM; in assay [5] it was over 50 µM.
For `O=c1[nH]cc(F)c(=O)[nH]1` [FLUOROURACIL], the IC50 in assay [1] was 33.4 µM; in assay [2] it was over 100 µM; in assay [3], 6.8 µM; in assay [4] it was 2.1 µM; in assay [5] it was over 100 µM; in assay [6], over 100 µM.
As to `CC(C)(O)[C@@H]1OC[C@H]([C@@H]2CC=C3[C@]4(C)C(=O)C[C@H]5C(C)(C)C(=O)C=C[C@]5(C)[C@H]4[C@H](O)C[C@]32C)C[C@H]1O` [TOONACILIATAVARIN A], the half-maximal inhibitory concentration (IC50) was over 50 µM in assay [1]; 9.4 µM in assay [7]; over 50 µM in assay [2]; over 50 µM in assay [3]; over 50 µM in assay [4]; over 50 µM in assay [5]. Also, in assay [6], the IC50 was over 50 µM.
`CC(=O)O[C@@H]1C[C@H]2C(C)(C)C(=O)C=C[C@]2(C)[C@H]2[C@H](O)C[C@]3(C)C(=CC[C@H]3[C@H]3CO[C@@H](C(C)(C)O)[C@H](O)C3)[C@@]21C` [TOONACILIATAVARIN B]: the 50% inhibitory concentration (IC50) in assay [1] is over 50 µM; in assay [7], 7.9 µM; in assay [2] it was over 50 µM; in assay [3], over 50 µM; in assay [4], over 50 µM; in assay [5] it was over 50 µM. Moreover, the half-maximal inhibitory concentration (IC50) in assay [6] was over 50 µM.
Consider `CC(=O)O[C@@H]1C[C@H]2C(C)(C)C(=O)C=C[C@]2(C)[C@H]2[C@H](O)C[C@]3(C)C(=CC[C@H]3[C@H]3COC(C)(C)[C@@H](O)[C@H](O)C3)[C@@]21C` [TOONACILIATAVARIN C], for which the IC50 in assay [1] was over 50 µM; in assay [7], 11 µM; in assay [2], over 50 µM; in assay [3], over 50 µM; in assay [4] it was over 50 µM; in assay [5], over 50 µM. Further, the IC50 in assay [6] is over 50 µM.
As for `CC1(C)OC[C@H]([C@@H]2CC[C@]3(C)C4=CC[C@H]5C(C)(C)[C@@H](O)CC[C@]5(C)[C@H]4CC[C@@]23C)C[C@@H](O)[C@@H]1O` [TOONACILIATAVARIN D], the half-maximal inhibitory concentration (IC50) is over 50 µM in assay [1]; 33.4 µM in assay [7]; 31.4 µM in assay [2]; 39.5 µM in assay [3]; 43.1 µM in assay [4]; over 50 µM in assay [5]. In assay [6], the concentration for half-maximal inhibition (IC50) was over 50 µM.
As to `CC1(C)C(=O)C=C[C@]2(C)C3=CC[C@@]4(C)[C@H](C5=CC(=O)OC5O)C[C@H]5O[C@]54[C@]3(C)C(=O)C[C@@H]12` (stereo partly specified) [TOONACILIATAVARIN F], the IC50 in assay [1] is over 50 µM; in assay [7], 28.8 µM; in assay [2], over 50 µM; in assay [3] it was over 50 µM; in assay [4], over 50 µM; in assay [5], over 50 µM. In addition, the half-inhibitory concentration (IC50) in assay [6] was over 50 µM.
On to `CC1(C)C(=O)C=C[C@]2(C)C3=CC[C@@]4(C)[C@H](C5=CC(O)OC5=O)C[C@H]5O[C@]54[C@]3(C)C(=O)C[C@@H]12` (stereo partly specified) [TOONACILIATAVARIN G], for which the half-inhibitory concentration (IC50) in assay [1] is over 50 µM; in assay [7], 15.2 µM; in assay [2], over 50 µM; in assay [3] it was over 50 µM; in assay [4] it was over 50 µM; in assay [5], over 50 µM. The molecule also showed an IC50 in assay [6] of over 50 µM.

For the origin of these results see ChEMBL document CHEMBL2034944, “Cytotoxic and anti-inflammatory triterpenoids from Toona ciliata” (J Nat Prod, 2012).
